What was measured:
[1] = Lipophilicity, log D of the compound; type: physicochemical; conditions: chromatographic hydrophobicity index (CHI) method
Summary of the method: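 Lipophilicity was measured by a chromatographic method.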

[2] = Intrinsic clearance in rat microsomes; type: ADME, Microsome
[3] = Intrinsic clearance in human microsomes; type: ADME, Microsome
Rattus norvegicus = organism: Rattus norvegicus; experiment: Liver blood flow in rat; type: ADME, organism-based
[4] = Ratio of drug level in brain to blood in rat; type: ADME, tissue-based; conditions: read-out: BBR
[5] = Oral bioavailability in rat; type: ADME, organism-based; conditions: in vivo

Structure (SMILES)	logD [1]	CL [2]	CL [3]	QH (Rattus norvegicus)	Kp [4]	bioavailability [5]
COc1ccc(C(=O)N(Cc2c[nH]c(-c3ccccc3)n2)C2CCCCC2)cc1	2.9					
O=C(CN(C(=O)c1ccc(-c2ccccn2)cc1)C1CCOC1)Nc1cc(F)cc(F)c1 (configuration not stated)	2.5	3.2 mL/min/g	3.9 mL/min/g			
O=C(CN(C(=O)c1ccc(-n2ccnc2)cc1)C1CCCCC1)Nc1cc(F)cc(F)c1	2.7	1.2 mL/min/g	6.1 mL/min/g			
O=C(CN(C(=O)c1cccnc1)C1CCCCC1)Nc1cc(F)cc(F)c1	2.7					
COCC(C)N(CC(=O)Nc1cc(F)cc(F)c1)C(=O)c1ccc(-c2ccccn2)cc1 (configuration not stated)	3	4.2 mL/min/g	5.8 mL/min/g			
COc1ccc(C(=O)N(Cc2ccc(-c3ccc(Cl)cc3)o2)C2CCCCC2)cc1	5					
O=C(CN(C(=O)C1CCOCC1)C1CCCCC1)Nc1cc(F)cc(F)c1	3					
COc1ccc(C(=O)N(Cc2csc(-c3ccccc3)n2)C2CCCCC2)cc1	4.6					
O=C(CN(C(=O)c1ccc(N2CCCC2)nc1)C1CCCCC1)Nc1cc(F)cc(F)c1	3.6					
COc1ccc(C(=O)N(CC(=O)Nc2cc(F)cc(F)c2)C2CCCCC2)cc1	3.7					
COc1ccc(C(=O)N(Cc2[nH]ncc2-c2ccccc2)C2CCCCC2)cc1	3.1					
O=C(CN(C(=O)c1ccc(-c2ccccn2)cc1)C1CCCCC1)Nc1cc(F)cc(F)c1	3.7	15.4 mL/min/g	5.2 mL/min/g			
CCC(C)N(CC(=O)Nc1cc(F)cc(F)c1)C(=O)c1ccc(-c2ccccn2)cc1 (configuration not stated)	3.3	3.8 mL/min/g	4.3 mL/min/g			
O=C(CN(CC1CC1)C(=O)c1ccc(-c2ccccn2)cc1)Nc1cc(F)cc(F)c1	3.1	5 mL/min/g	< 0.5 mL/min/g			
COc1ccc(C(=O)N(Cc2cn(-c3ccccc3)nn2)C2CCCCC2)cc1	3.5					
COc1ccc(C(=O)N(Cc2c(C)noc2-c2ccccc2)C2CCCCC2)cc1	4.1					
O=C(CN(C(=O)c1ccc(-c2ccccn2)cc1)C1CCOCC1)Nc1cc(F)cc(F)c1	2.5	0.6 mL/min/g	< 0.5 mL/min/g	75%	0.2	25%
CCC(COC)N(CC(=O)Nc1cc(F)cc(F)c1)C(=O)c1ccc(-c2ccccn2)cc1 (configuration not stated)	3.3	6.7 mL/min/g	9.6 mL/min/g			
COCCN(CC(=O)Nc1cc(F)cc(F)c1)C(=O)c1ccc(-c2ccccn2)cc1		3 mL/min/g	1.5 mL/min/g			
CN(C)CCOc1ccc(C(=O)N(CC(=O)Nc2cc(F)cc(F)c2)C2CCCCC2)cc1	2.4					
O=C(CN(C(=O)c1ccc(-c2ccccn2)cc1)C1CCCC1)Nc1cc(F)cc(F)c1	3.4	3.7 mL/min/g	1.9 mL/min/g			
CN1CCC(C(=O)N(CC(=O)Nc2cc(F)cc(F)c2)C2CCCCC2)CC1	1.8					
O=C(CN(C(=O)c1ccc(-c2ccccn2)cc1)C1CCCOC1)Nc1cc(F)cc(F)c1 (racemic)	2.7	2 mL/min/g	2.9 mL/min/g	75%	0.2	15%
COc1ccc(C(=O)N(Cc2cc(-c3ccccc3)on2)C2CCCCC2)cc1	4.2					
O=C(CN(C(=O)c1ccc(N2CCCC2)cc1)C1CCCCC1)Nc1cc(F)cc(F)c1	4.5					
O=C(CN(CC1CCC1)C(=O)c1ccc(-c2ccccn2)cc1)Nc1cc(F)cc(F)c1	3.5	4.8 mL/min/g	2 mL/min/g			
CC(C)CN(CC(=O)Nc1cc(F)cc(F)c1)C(=O)c1ccc(-c2ccccn2)cc1	3.3	4.9 mL/min/g	1.3 mL/min/g			
Cn1ccc(C(=O)N(CC(=O)Nc2cc(F)cc(F)c2)C2CCCCC2)n1	3					
CC(C)N(CC(=O)Nc1cc(F)cc(F)c1)C(=O)c1ccc(-c2ccccn2)cc1	3	1.8 mL/min/g	< 0.5 mL/min/g			

From ChEMBL document CHEMBL1833896, “Acylglycinamides as inhibitors of glycine transporter type 1” (Bioorg Med Chem Lett, 2011)
